The list is not random: actives were taken first. Their share in the collection is about 2.6%.
NR2E3 ag-1: NR2E3 agonists in two-hybrid cells, primary screen, cell-based, luminescence, CHO-S, Gal4-NCOR/VP16-NR2E3 | Photoreceptor-specific nuclear receptor (Homo sapiens), Q9Y5X4 | luciferase | 0.35% of 360,000 active | inhibition of corepressor binding, % at 3.98 µM | AID 602229, 2012;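 active means inhibition above the mean of all tested compounds plus 3 SD, cut at about 70% in these data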;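 further: 0% = DMSO with NR2E3 transfected cells and 100% = cells lacking NR2E3 construct; higher means lower luciferase signal from less NR2E3 corepressor binding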
Target sequence (Q9Y5X4 whole entry, looked up, the tested form may be a part): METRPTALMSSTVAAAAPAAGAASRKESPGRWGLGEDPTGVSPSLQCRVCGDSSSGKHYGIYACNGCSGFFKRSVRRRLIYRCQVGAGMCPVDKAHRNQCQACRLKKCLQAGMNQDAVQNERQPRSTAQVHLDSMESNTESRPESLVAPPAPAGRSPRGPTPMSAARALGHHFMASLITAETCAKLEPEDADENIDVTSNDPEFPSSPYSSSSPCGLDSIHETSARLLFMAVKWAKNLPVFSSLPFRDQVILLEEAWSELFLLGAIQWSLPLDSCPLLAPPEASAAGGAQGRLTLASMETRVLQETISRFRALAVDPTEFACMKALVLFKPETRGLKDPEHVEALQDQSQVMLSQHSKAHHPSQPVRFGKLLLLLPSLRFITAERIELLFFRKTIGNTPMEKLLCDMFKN
rCAG binder: binders of r(CAG) RNA repeats, primary screen, biochemical, fluorescence. r(CAG) RNA repeat, TO-PRO-1 dye displacement fluorescence. inhibition, % at 3 µM. 1.3% of 370,000 active;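 active means inhibition above the plate cutoff, the mean of all test compounds on that plate plus 3 SD, cut at about 35% in these data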;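 further: 0% = DMSO alone and 100% = 100 µM mitoxantrone as full dye displacement; higher means more dye released from RNA so lower well fluorescence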
NR1D1 modulator: modulators of Rev-erb alpha DNA binding, primary screen, biochemical, FITC-DNA, fluorescence polarization, uHTS; 0.79% of 370,000 active; Rev-erbα–FITC-DNA binding, 90 min; Nuclear receptor subfamily 1 group D member 1 (Homo sapiens), P20393; activity, % at 10 µM; AID 1259318, 2017;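 active means activity above about 14%, limit read from the data; passing the limit was not always enough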;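 further: 0% = DMSO wells with 35 nM protein and 100% = DMSO wells with 750 nM protein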
NR2E3 ag-2: inhibitors of NR2E3-RetCOR corepressor binding, primary screen, NR2E3 agonist project, biochemical, TR-FRET, GST-NR2E3, biotin-RetCOR. Photoreceptor-specific nuclear receptor (Homo sapiens), Q9Y5X4. 1536-well. inhibition of corepressor binding, % at 4.78 µM. 0.12% of 320,000 active;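 active means percent inhibition above the cutoff of mean plus 3 SD of all tested compounds, set per screening campaign, cut at about 20% in these data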;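 further: 0% = DMSO wells and 100% = biotin wells as full block of FRET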
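System: GST-tagged NR2E3 plus biotinylated RetCOR corepressor; Amount: 1.35 nM GST-tagged NR2E3 final; Dosing: single nominal compound dose of 4.8 µM; Schedule: 5 h incubation at 4 °C; Technique: TR-FRET with europium anti-GST and streptavidin-D2, 340 nm excitation; Controls: biotin wells as high control, 0.6% DMSO wells as low control.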
PG9 Ab binder: binders of HIV-1 gp120 antibody PG9, primary screen, biochemical, TR-FRET; 0.43% of 360,000 active; HIV-1 gp120 / PG9 antibody interaction; AID 624416, 2012; TR-FRET gp120-PG9 antibody binding; inhibition, % at 6.7 µM; in the data active means inhibition above about 8.5%
rCAG bind conf: small molecules binding CAG repeat RNA – biochemical, fluorescence, confirmation; shares compounds with rCAG binder; r(CAG) RNA repeat, TO-PRO-1 dye displacement fluorescence; inhibition, % at 3 µM; 70% of 4,300 active;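 active means inhibition above a per-plate cutoff, the mean inhibition of sample wells plus 3 SD, cut at about 35% in these data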;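 further: loss of TO-PRO-1 fluorescence as compound displaces dye from 1x1 AA loop RNA; 0% = DMSO only wells and 100% = 100 µM mitoxantrone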
dCAG dye counter: displacement of TO-PRO-1 from CAG DNA duplex, counter-screen for rCAG RNA repeat binder project, biochemical, fluorescence, TO-PRO-1 dye, d(CAG) DNA oligo. shares compounds with rCAG binder. d(CAG) DNA oligo TO-PRO-1 dye displacement. 94% of 4,300 active. inhibition, % at 3 µM;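 active means inhibition above its plate's cutoff, the mean test-well inhibition plus 3 SD, cut at about 4.8% in these data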;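 further: 0% = DNA dye mix with DMSO and 100% = 100 µM mitoxantrone; hits displace the dye from DNA and so lower well fluorescence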
DNA CAG DR: inhibitors of DNA CAG/GTC TO-PRO-1 complex, dose response, counter-screen for rCAG RNA repeat binder project, biochemical, fluorescence, TO-PRO-1 dye; DNA CAG/GTC duplex TO-PRO-1 dye displacement fluorescence; shares compounds with rCAG binder; 20% of 250 active; AID 686960, 2013; IC50, µM; in the data active means IC50 below about 10 µM
The depositor's hits bear a star; i = inactive; . = no result given.

SMILES	NR2E3 ag-1	rCAG binder	NR1D1 modulator	NR2E3 ag-2	PG9 Ab binder	rCAG bind conf	dCAG dye counter	others
CCOC(=O)c1c(-c2ccccc2)csc1N1C(=O)Nc2ccccc2N1O	15	50*	-4	4	0	38*	8.8*
COc1ccc(Br)cc1/C=C(\C(=O)O)c1ccc(S(=O)(=O)N2CCCCC2)s1	-8	70*	1	1	1	74*	37*
CC1(C(=O)NS(=O)(=O)c2ccc(C#N)cc2)CCN1C(=O)Cc1ccc(-c2ccccc2)cc1 (stereo not given)	0	42*	6	.	-2	43*	11*
NS(=O)(=O)c1ccc(CNC(=O)c2cc(-c3cccnc3)nc3ccc(Cl)cc23)cc1	-11	18	4	1	1	.	.
Cc1cccc(C)c1NC(=O)CN1CCc2ccccc2C1	0	-10	3	-3	0	.	.
COc1ccc(/C=N/NC(=O)c2nn(-c3ccccc3)c(=O)c3c(N)scc23)cc1	-6	42*	5	-5	-2	28	18*
CCN(CC)c1ncnc2c1ncn2[C@H]1CN(Cc2ccc(F)cc2)C[C@@H](CO)O1	-17	-2	-6	.	-1	.	.
COC(=O)c1sc(NC(=O)c2ccc(Cn3cc(Cl)cn3)o2)c(C#N)c1C	0	48*	-5	2	2	42*	13*
C[C@@H]1COc2cc(N3CCN(Cc4ccccc4F)CC3)ccc2S(=O)(=O)N1	18	1	4	.	0	.	.
Cc1ccc[n+](C2C(c3ccc([N+](=O)[O-])cc3)C(C#N)=C([S-])NC2(O)C2CC2)c1 (stereo not given)	15	18	6	3	1	.	.
CC1(C(=O)O)CCCN1C(=O)c1ccccc1OC(F)(F)F (stereo not given)	20	0	-8	.	1	.	.
O=C1C(Cl)=C(NS(=O)(=O)c2ccc([N+](=O)[O-])cc2)C(=O)c2ccccc21	-7	38*	-2	-5	-3	24	5.3*
CN(Cc1cccc(F)c1)C(=O)C1CC(=O)N(Cc2ccco2)C1 (stereo not given)	-26	6	0	.	-2	.	.
CCN(CC)c1nc(N)c2c(N)n(-c3ccccc3C)c(=S)c(C#N)c2c1C#N	-6	98*	4	1	-2	93*	69*
Cc1ccc(N=Cc2cc3c(cc2[N+](=O)[O-])OCO3)cc1[N+](=O)[O-]	-26	39*	1	3	-2	9	4.9*
Cc1ccc(S(=O)(=O)N2[C@@H](c3ccc(F)cc3)C(C(=O)O)=C[C@H]2CC2CCCC2)cc1	-10	51*	5	.	1	57*	17*
CCCN(CC(=O)Nc1ccccc1OC)C(=O)CN1C(=O)NC(C)(C)C1=O	-2	-1	4	.	2	.	.
COc1ccc2oc(C(=O)NCCc3ccccc3)c(C)c2c1	-80	4	0	0	1	.	.
CCOC(=O)c1ccc(NC(=O)c2cc(S(=O)(=O)N3CCOCC3)ccc2O)cc1	5	49*	1	3	-1	40*	9.2*
Cc1snc(S(=O)(=O)/C(C#N)=N/Nc2ccc(C(F)(F)F)cc2)c1C#N	17	68*	-7	5	1	78*	35*
N#Cc1c(=O)c2nc(NCCCO)ncc2n2c(=O)c3ccccc3[nH]c12	-13	41*	1	-1	0	67*	26*	DNA CAG DR=5.4*
OCC1OC(n2cnc3c(=S)nc[nH]c32)C(O)C1O (stereo not given)	.	.	-3	.	.	.	.
O=c1nc2c(O)cccn2c2c1c(=O)[nH]c1ccccc12	-6	40*	-28	.	-4	2	-1
Cc1ccc(-c2csc(NC(=S)NC(=O)/C=C/c3ccco3)n2)cc1	-90	38*	0	3	-1	22	11*
COc1ccc(NC(=O)C2c3ccccc3OCC(=O)N2Cc2ccc3c(c2)OCO3)cc1 (stereo not given)	5	4	-3	.	0	.	.
SMILES	NR2E3 ag-1	rCAG binder	NR1D1 modulator	NR2E3 ag-2	PG9 Ab binder	rCAG bind conf	dCAG dye counter	others
CCOc1ccc(-n2c(=S)sc3c(=O)n(-c4ccc(F)cc4)c(SCC(=O)O)nc32)cc1	10	29	1	1	-1	.	.
C[C@@H]1Cn2cnc(C(=O)N[C@@H](Cc3c[nH]c4ccccc34)C(=O)OC(C)(C)C)c2C(=O)N1	-21	0	1	.	0	.	.
O=C(NC(NC(=S)Nc1ccccc1C(=O)O)C(Cl)(Cl)Cl)c1cccc([N+](=O)[O-])c1 (stereo not given)	-1	56*	2	5	-1	60*	24*
O=C1NC(=S)N(C(=O)c2ccc(F)cc2)/C1=C/c1ccccc1	-55	36*	3	3	-3	65*	24*
COc1cc(C)ccc1S(=O)(=O)NC(=O)Cn1nnc(COc2ccc3c(c2)CCCC3)c1C	-9	48*	-6	.	-1	42*	12*
Cc1cc(/C=C2/C(=N)N3C(=NC2=O)SN=C3S(C)(=O)=O)c(C)n1-c1ccccc1F	-78	80*	-6	2	0	83*	56*
COc1ccc2nc(-c3ccccc3)cc(C(=O)OCC(=O)N3CC(C)OC(C)C3)c2c1 (stereo not given)	0	12	7	1	3	.	.
CC(OC(=O)c1ccc(NS(=O)(=O)c2ccc3[nH]c(=O)[nH]c3c2)cc1)C(N)=O (stereo not given)	-17	3	-5	1	1	.	.
S=c1[nH]nc(COc2ccccc2)n1/N=C/c1ccc(Br)s1	-15	44*	2	-5	-1	33	8.1*
COc1ccc2nc3n(c(=O)c2c1)-c1ncccc1C(=O)NC3C (stereo not given)	-22	2	-3	.	-3	.	.

Bioassay records from PubChem BioAssay.
